In data set [1] the test system is MCF7. Put plainly: Antiproliferative activity against human MCF7 cells after 4 days by crystal violet staining based spectrophotometric method. The format is functional, cell-based. The following applies: MCF7, 96 h.
In the next data set the test system is SK-OV-3. Kind of data set: Antiproliferative activity against human SKOV3 cells after 4 days by crystal violet staining based spectrophotometric method. The format is functional, cell-based. The settings on record: SK-OV-3, 96 h.
The next data set has as its system WI-38. Put plainly: Antiproliferative activity against human WI38 cells after 4 days by crystal violet staining based spectrophotometric method. The format is ADME, cell-based. The settings on record: WI-38, 96 h.
Data set [2] can be described thus: Drug metabolism in pH 7.4 PBS buffer assessed as H2S release from compound at 5 mM incubated for 4 days by DNS-Az probe based fluorescence assay. Type of data set: physicochemical. The settings on record: pH 7.4, 96 h, 5000 µM. The gist of the method:
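H₂S release in solution was measured with an H₂S-specific dansyl azide fluorescent probe after incubation at 37 °C for 4 days, against a blank sample.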

Data set [3] deals with MCF7. Kind of data set: Antiproliferative activity against human MCF7 cells after 72 hrs in presence of 1 uM Na2S by MTT assay. The format is functional, cell-based. The following applies: MCF7, 72 h. The gist of the method: (§1)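 Na₂S, which forms H₂S immediately in water, was added together with the test compound to MCF7 cells as a single administration. Proliferation was read by MTT assay.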
In general terms: Tetrazolium assays rely on reduction of a dye to a coloured formazan, in cell work by metabolically active cells.

For data set [4], the system named is MCF7. Put plainly: Antiproliferative activity against human MCF7 cells after 72 hrs in presence of 10 uM Na2S by MTT assay. Type of data set: functional, cell-based. The settings on record: MCF7, 72 h. The gist of the method: as §1
Data set [5] has as its system MCF7. Put plainly: Antiproliferative activity against human MCF7 cells after 72 hrs in presence of 100 uM Na2S by MTT assay. The format is functional, cell-based. The following applies: MCF7, 72 h. Summed up:
as §1

Data set [6] is described as follows: Therapeutic index, ratio of IC50 for human WI38 cells to IC50 for human MCF7 cells.
Data set [7] in a line: Drug metabolism in human MCF7 cells assessed as H2S release from compound at 400 uM incubated for 5 hrs by confocal microscopic assay. The following applies: mcf7, 5 h. The format is ADME, cell-based. The gist of the method: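 MCF-7 cells loaded with an H₂S-sensitive fluorescent probe for 2 h at 37 °C, washed, then exposed to H₂S donors for 5 h before confocal imaging. Controls were untreated cells, probe alone, and NaHS.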

Data set [8] can be described thus: Permeability of the compound by PAMPA. Type of data set: physicochemical. The following applies: read-out: permeability. For orientation: In PAMPA a lipid-coated filter parts donor from acceptor wells.

A value given as a limit tells only on which side of the number the result lay.

In general, IC50 refers to the concentration needed to halve the response being measured. Regarding `Cc1ccc(S(=O)(=O)N2c3ccccc3OP2(=S)c2ccccc2)cc1` (stereo not given), the values for the IC50 in the data set on MCF7 [1], in the data set on SK-OV-3 and with WI-38 were 181 µM, 230 µM and 353 µM, respectively.

`S=P1(c2ccccc2)OCC2C3CCC(O3)C2CO1` (stereo not given): the IC50 in the data set on MCF7 [1], in the data set on SK-OV-3 and in the data set with WI-38 was greater than 400 µM each time.

For the molecule `S=P1(c2ccccc2)NCc2ccccc2N1` (stereo not given), the IC50 in the data set with MCF7 [1] is greater than 400 µM; in the data set with SK-OV-3, greater than 400 µM; in the data set with WI-38, 173 µM.

Regarding `COc1ccc(P2(=S)OC[C@@H]3OC(C)(C)O[C@H]3CO2)cc1`, the IC50 was greater than 400 µM with MCF7 [1], 374 µM in the data set on SK-OV-3 and greater than 400 µM in the data set with WI-38. Moreover, the H2S released entry in data set [2] was “Not Active”.

For the molecule `S=P1(c2ccc(Oc3ccccc3)cc2)N[C@@H](c2ccccc2)[C@H](c2ccccc2)N1`, the results for the IC50 in the data set on MCF7 [1] and with SK-OV-3 were greater than 400 µM and 49 µM, respectively.

`S=P1(c2ccc(Oc3ccccc3)cc2)Nc2ccccc2O1` (stereo not given): the IC50 in the data set with MCF7 [1] was 73.9 µM; in the data set with SK-OV-3, 45.8 µM; with WI-38, 125 µM.

Regarding `COc1cccc2c1OP(=S)(c1ccccc1)O2` (stereo not given), the values for the IC50 with MCF7 [1], with SK-OV-3 and in the data set with WI-38 were 40.7 µM, 29.7 µM and 40.3 µM, respectively.

Turning to `COc1ccc(P2(=O)Oc3ccccc3-c3ccccc3O2)cc1`, the IC50 is 11 to 69 µM with MCF7 [1]; 5.94 µM in the data set on SK-OV-3; 18.6 µM in the data set with WI-38; 59 µM in the data set with MCF7 [3]; 52.9 µM in the data set with MCF7 [4]; 50.6 µM with MCF7 [5].

`COc1ccc(P2(=S)Nc3ccccc3CO2)cc1` (stereo not given): the figures for the IC50 in the data set on MCF7 [1], in the data set with SK-OV-3 and in the data set with WI-38 were 200 µM, 91.4 µM and 392 µM, respectively.

For the molecule `COc1ccc(P2(=S)Nc3ccc(Cl)cc3N2)cc1` (stereo not given), the IC50 in the data set with MCF7 [1] and in the data set on SK-OV-3 was greater than 400 µM each time.

As for `COc1ccc(P2(=S)Oc3ccccc3-c3ccccc3O2)cc1`, the IC50 was 0.76 to 0.82 µM in the data set on MCF7 [1]; 0.76 µM in the data set on SK-OV-3; 1.38 µM with WI-38; 1.17 µM in the data set with MCF7 [3]; 1.01 µM with MCF7 [4]; 1.44 µM with MCF7 [5]. Besides, the “Ratio IC50” value in data set [6] came to 2. For the same molecule, the H2S released in [2] came out at 2 µM. Further, the Drug metabolism result in [7] is “Metabolite_Detected”.

In the case of `S=P1(c2ccccc2)Oc2ccc(Br)cc2-c2cc(Br)ccc2O1`, the IC50 in the data set with MCF7 [1] and in the data set with SK-OV-3 was greater than 400 µM in each case.

Consider `O=S(=O)(c1ccc(Cl)cc1)N1c2ccccc2OP1(=S)c1ccccc1` (stereo not given), for which the IC50 in the data set with MCF7 [1] is 107 µM; with SK-OV-3 it was 110 µM.

Regarding `S=P1(c2ccc(Oc3ccccc3)cc2)Nc2ccccc2CO1` (stereo not given), the results for the IC50 in the data set with MCF7 [1], in the data set on SK-OV-3 and in the data set on WI-38 were 29.4 µM, 48.4 µM and 108 µM, respectively.

Take `S=P1(c2ccccc2)OCc2ccccc2CO1`: the IC50 was greater than 400 µM in the data set on MCF7 [1], 51.2 µM in the data set on SK-OV-3 and 134 µM in the data set with WI-38.

For the molecule `S=P1(c2ccccc2)OCc2cccc3cccc(c23)CO1`, the IC50 in the data set with MCF7 [1] was determined as 71.1 µM; with SK-OV-3, 51.1 µM; in the data set on WI-38, 76.2 µM.

As for `COc1ccc2c(c1)NP(=S)(c1ccccc1)O2` (stereo not given), the values for the IC50 in the data set on MCF7 [1] and in the data set on SK-OV-3 were 26.2 µM and 24.1 µM, respectively.

Regarding `S=P1(c2ccccc2)N[C@@H](c2ccccc2)[C@H](c2ccccc2)N1`, the IC50 was determined as 165 µM in the data set on MCF7 [1], 164 µM with SK-OV-3 and 145 µM in the data set on WI-38.

In the case of `COc1ccc2c(c1)NP(=S)(c1ccc(Oc3ccccc3)cc1)O2` (stereo not given), the figures for the IC50 in the data set on MCF7 [1] and in the data set with SK-OV-3 were 32.1 µM and 27.9 µM, respectively.

As for `S=P1(c2ccccc2)Nc2ccccc2O1` (stereo not given), the IC50 in the data set with WI-38 is greater than 50 µM. Moreover, the Drug metabolism entry in [7] was “Metabolite_Detected”.

As for `S=P1(c2ccccc2)Oc2ccccc2-c2ccccc2O1`, the IC50 worked out at 140 µM with MCF7 [1], 103 µM in the data set on SK-OV-3 and 400 µM in the data set with WI-38. Further, the “Ratio IC50” value in data set [6] came to 3. For the same molecule, the H2S released result in data set [2] is recorded as “Not Active”.

For the molecule `S=P(S)(NCc1ccccc1)c1ccc(Oc2ccccc2)cc1` (stereo not given), the Papp in data set [8] amounted to 1.9 ×10⁻⁶ cm/s. The results for the IC50 in the data set on SK-OV-3 and in the data set with WI-38 were 47 µM and 104 µM, respectively. The Drug metabolism result in [7] is recorded as “Metabolite_Detected”.

In the case of `COc1ccc(P2(=S)Oc3ccc(Br)cc3-c3cc(Br)ccc3O2)cc1`, the IC50 in the data set with MCF7 [1] and in the data set with SK-OV-3 was greater than 400 µM each time. Also, the H2S released result in [2] is given as “Not Active”.

As for `S=P1(c2ccccc2)Oc2ccc(-c3ccccc3)cc2-c2cc(-c3ccccc3)ccc2O1`, the IC50 with MCF7 [1] and with SK-OV-3 was greater than 400 µM throughout.

As for `COc1ccc(P2(=S)Oc3ccccc3O2)cc1`, the IC50 with MCF7 [1] is 281 µM; in the data set on SK-OV-3 it was 193 µM; with WI-38, 250 µM.

(Values after ChEMBL document CHEMBL4002611, “Discovery of medium ring thiophosphorus based heterocycles as antiproliferative agents” (Bioorg Med Chem Lett, 2017).)
